Measurements of several laboratories.
Each line is one published result; the experiments were not run side by side.
Target: Dual specificity tyrosine-phosphorylation-regulated kinase 3 (DYRK3, Homo sapiens, UniProt O43781)
Effect on: enzyme activity
Mode: inhibitor
Sequence (O43781 1-588, as in one of the studies): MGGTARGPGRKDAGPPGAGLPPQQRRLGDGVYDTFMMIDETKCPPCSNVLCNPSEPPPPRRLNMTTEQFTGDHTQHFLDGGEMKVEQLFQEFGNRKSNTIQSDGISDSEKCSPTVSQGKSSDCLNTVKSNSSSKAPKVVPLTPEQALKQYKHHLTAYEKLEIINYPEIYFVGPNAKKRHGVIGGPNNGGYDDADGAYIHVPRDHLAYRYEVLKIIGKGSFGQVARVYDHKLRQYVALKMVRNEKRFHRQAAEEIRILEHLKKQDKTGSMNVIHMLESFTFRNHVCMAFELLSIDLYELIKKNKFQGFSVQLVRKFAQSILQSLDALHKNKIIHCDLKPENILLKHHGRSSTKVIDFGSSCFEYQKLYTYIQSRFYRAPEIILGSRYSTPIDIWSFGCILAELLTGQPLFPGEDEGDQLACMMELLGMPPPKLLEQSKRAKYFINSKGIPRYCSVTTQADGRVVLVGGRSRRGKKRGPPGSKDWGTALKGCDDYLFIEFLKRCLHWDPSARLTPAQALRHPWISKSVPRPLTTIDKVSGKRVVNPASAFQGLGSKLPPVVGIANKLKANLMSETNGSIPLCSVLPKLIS

The remaining activity of `CC(C)(C)c1nc(-c2cccc(NS(=O)(=O)c3c(F)cccc3F)c2F)c(-c2ccnc(N)n2)s1` is reported as 91% (radiometric; 1 µM).
The remaining activity of `CC(C)(C)C(=O)c1sc(NC2CCCCC2)nc1N` is reported as 96% (10 µM).
`Cc1sc(C(=O)NC2COC2)cc1-n1cc(NC(=O)Nc2c(F)cccc2Cl)cn1` gave a remaining activity of 101% (10 µM).
`FC(F)c1nc2ccccc2n1-c1nc(N2CCOCC2)nc(N2CCOCC2)n1` has a remaining activity of 87% (10 µM).
`CC(C)(C)c1nc2c(s1)c1nc(N)ncc1c1ccc(NS(=O)(=O)c3c(F)cccc3F)c(F)c12` has a remaining activity of 83% (radiometric; 1 µM).
`O=C(O)c1ccc2c(c1)nc(Nc1ccc(F)c(Cl)c1)c1ccncc12` gave a remaining activity of 1% (radiometric; 1 µM).
For `O=C(Nc1cnn(-c2csc(C(=O)NC3COC3)c2)c1)Nc1c(F)cccc1Cl`, the remaining activity was 99.2% (5 µM).
For `Cn1c(=O)n(-c2ccc(C(C)(C)C#N)cc2)c2c3cc(-c4cnc5ccccc5c4)ccc3ncc21`, the remaining activity was 56% (10 µM).
`N#Cc1cccc(Nc2nc3cc(C(=O)O)ccc3c3cncnc23)c1` gave a remaining activity of 15% (radiometric; 1 µM).
For `COc1cc(Nc2cnc(C#N)c(O[C@H](C)CN(C)C)n2)ncc1-c1cnn(C)c1`, the remaining activity was 79% (radiometric; 10 µM).
With `O=C(O)c1ccc2c(c1)nc(Nc1ccc3ccccc3c1)c1ncncc12` the remaining activity was 0% (radiometric; 1 µM).
`CC(C)(O)[C@H]1CC[C@H](Nc2ccc3ncc(-c4cccc(C(F)(F)F)c4)n3n2)CC1` gave a remaining activity of 63.6% (1 µM).
For `O=C(O)c1ccc2c(c1)nc(Nc1ccccc1Cl)c1ncncc12`, the remaining activity was 66% (radiometric; 1 µM).
`COc1cc(Cl)c(C(=O)N[C@@H](CN[C@H]2CC[C@@H](N)CC2)Cc2ccc(C#N)cc2)cc1-c1ccc(CN[C@H](C)c2ccc(C)cc2)o1` gave a remaining activity of 99% (1 µM).
With `Nc1nc(NC2CCCCC2)sc1C(=O)c1ccccc1` the remaining activity was 57% (10 µM).
For `O=C(O)c1ccc2c(c1)nc(Nc1ccccc1)c1ncncc12`, the remaining activity was 22% (radiometric; 1 µM).
